Source: ChEMBL document CHEMBL1133066, “Design and synthesis of novel pyrrolobenzodiazepine (PBD) prodrugs for ADEPT and GDEPT” (Bioorg Med Chem Lett, 2000)

Legend:
LS174T [1] = test: The compound was evaluated for Activation Factor; format: functional, Homo sapiens
LS174T [2] = test: Tested for the cytotoxicity in LS174T cells after activation by enzyme nitroreductase/NADH; format: functional, cell-based; conditions: Homo sapiens
Outline: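 Human adenocarcinoma LS174T cells were seeded at 2000 cells/well and exposed to a range of prodrug concentrations together with nitroreductase and NADH cofactor for 1 h. Cells were washed and grown for 3 days. IC50 is the prodrug dose giving 50% growth inhibition versus drug-free controls.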

LS174T [3] = test: Tested for the cytotoxicity in LS174T cells before activation by enzyme nitroreductase/NADH; format: functional, cell-based; conditions: Homo sapiens
Outline: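 LS174T adenocarcinoma cells were seeded at 2000 cells/well and treated with various prodrug concentrations for 1 h without enzyme. They were washed and incubated for 3 days. IC50 is the dose inhibiting growth by 50% relative to drug-free controls.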

LS174T [4] = test: Parent […] tested for the cytotoxicity in LS174T cells; format: functional, cell-based; conditions: Homo sapiens
LS174T [5] = test: Tested for the cytotoxicity in LS174T cells; 0.001-0.01; format: functional, cell-based; conditions: Homo sapiens

Compound	Activation Factor (LS174T [1])	IC50 (LS174T [2]) [µM]	IC50 (LS174T [3]) [µM]	IC50 (LS174T [4]) [nM]	IC50 (LS174T [5]) [nM]
C/C=C1/C[C@H]2[C@H](O)N(C(=O)OCc3ccc([N+](=O)[O-])cc3)c3cc(OCc4ccccc4)c(OC)cc3C(=O)N2C1	13.5	6.4	86.2	1	–
COc1cc2c(cc1OCc1ccccc1)N(C(=O)OCc1ccc([N+](=O)[O-])cc1)[C@@H](O)[C@@H]1CCCN1C2=O	>100	5	> 500	8	–
C/C=C1/C[C@H]2C=Nc3cc(OCc4ccccc4)c(OC)cc3C(=O)N2C1	–	–	–	–	10
COc1cc2c(cc1OCCCOc1cc3c(cc1OC)C(=O)N1CCC[C@H]1[C@H](O)N3C(=O)OCc1ccc([N+](=O)[O-])cc1)N(C(=O)OCc1ccc([N+](=O)[O-])cc1)[C@@H](O)[C@@H]1CCCN1C2=O	15.7	13.7	215	0.5	–
